Test results published in ChEMBL document CHEMBL3865787, “Combinatorial synthesis, in silico, molecular and biochemical studies of tetrazole-derived organic selenides with increased selectivity against hepatocellular carcinoma” (Eur J Med Chem, 2016).
Active and inactive are the calls of the source. The calls are words filed in the database; no cut-off is given here.

What was measured:
[1] = Cytotoxicity against human MCF7 cells assessed as reduction in cell viability after 48 hrs by MTT assay; assay type: functional, cell-based; settings: MCF7, 48 h
Summary of the method: (§1)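 Cells were grown in DMEM with 10% calf serum and seeded at 50,000 cells/mL. They grew 2 days at 37 °C, 10% CO2, then took serial compound dilutions for 48 h. MTT (final 0.5 mg/mL) ran 2 h; formazan was washed, dissolved in DMSO and read at 590 nm. IC50 was taken from dose-response curves as the mean of two parallel experiments. 5-FU was the positive control. TI = IC50 WI-38/IC50 HepG2.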

[2] = Cytotoxicity against human HepG2 cells assessed as reduction in cell viability after 48 hrs by MTT assay; assay type: functional, cell-based; settings: HepG2, 48 h; summary of the method: as §1
[3] = Cytotoxicity against human WI38 cells assessed as reduction in cell viability after 48 hrs by MTT assay; assay type: toxicity, cell-based, WI-38; summary of the method: as §1
[4] = Therapeutic index, ratio of IC50 for human WI38 cells to IC50 for human HepG2 cells; assay type: cell-based; settings: WI38 cells and HepG2 cells, read-out: Ratio IC50; summary of the method: as §1
[5] = Antioxidant activity assessed as DPPH radical scavenging activity at 1 uM after 30 mins in absence of light by spectrophotometric analysis; assay type: functional
Summary of the method: (§2)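 Compounds were dissolved in methanol at 1 µM, and 200 µL was added to 0.4 mL of 0.1 mM DPPH in methanol. Mixtures stood 30 min in the dark and were read at 517 nm against a blank (no DPPH). The negative control used methanol in place of compound. I% = (Ablank − Asample)/Ablank × 100. Ascorbic acid was the reference. Means of 3 replicates.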

[6] = Antioxidant activity assessed as DPPH radical scavenging activity at 1 uM after 30 mins in absence of light by spectrophotometric analysis relative to ascorbic acid; assay type: functional; summary of the method: as §2
[7] = Pro-oxidant activity as bleomycin-Fe2+ induced calf thymus DNA damage measured as absorbance at 2 mM after 1 hr by thiobarbituric acid-based assay; assay type: ADME; parameters: unit not given here; settings: cattle, 2000 µM
Summary of the method: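 The mix held calf thymus DNA 0.5 mg/mL, bleomycin sulfate 0.05 mg/mL, MgCl2 5 mM, FeCl3 50 mM and sample 2 mM. Ascorbic acid was the positive control. Capped tubes were heated at 80 °C for 30 min, ice-cooled, shaken and centrifuged. DNA damage was read as the increase in absorbance at 532 nm. Means of 3 replicates.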

[8] = Glutathione peroxidase-like activity assessed as decrease in H2O2 reduction at 41 uM preincubated with compound followed by H2O2 addition after 3 mins by spectrophotometry based NADPH-reductase coupled assay
Summary of the method: (§3)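 Buffer: 50 mM phosphate with 0.1% Triton X-100, plus NADPH reagent (24 µmol glutathione, 12 U glutathione reductase, 4.8 µmol NADPH). Compound was at 41 µM and the reaction was started with 0.8 mM H2O2. A340 was followed for 3 min, giving ΔA/min. Rates were corrected for background H2O2/GSH reaction, and for compound absorbance where colored. Ebselen (41 µM) served as reference.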

[9] = Glutathione peroxidase-like activity assessed as decrease in H2O2 reduction at 41 uM preincubated with compound followed by H2O2 addition after 3 mins by spectrophotometry based NADPH-reductase coupled assay relative to ebselen; summary of the method: as §3
[10] = Upregulation of caspase-8 expression in human HepG2 cells at IC50 after 48 hrs by ELISA; assay type: functional, cell-based
Summary of the method: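 Cells were trypsinized and lysed by liquid-nitrogen freeze–thaw. Lysates were incubated with HRP-conjugated anti-caspase-8 antibody for 30 min at 37 °C, with ELISA read-out at 450 nm. Levels were compared against untreated cells; mean ± SD, ANOVA with LSD/Dunnett post hoc.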

[11] = Downregulation of Ki67 expression in human HepG2 cells at IC50 after 48 hrs by ELISA; assay type: functional, cell-based
Summary of the method: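 They were detached with trypsin and lysed by four rounds of ultrasonication before Ki-67 measurement. Comparison was with untreated cells; mean ± SD, ANOVA with LSD/Dunnett post hoc.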

[12] = Downregulation of Bcl2 expression in human HepG2 cells at IC50 after 48 hrs by ELISA; assay type: functional, cell-based
Summary of the method: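 For ELISA, lysates had biotin conjugate 2 h at 25 °C, then streptavidin-HRP 1 h at 25 °C, read at 450 nm. Comparison was with untreated cells; mean ± SD, ANOVA with LSD/Dunnett post hoc.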

SMILES	IC50 [1] [µM]	IC50 [2] [µM]	IC50 at 48 h [3] [µM]	selectivity ratio [4]	Activity [5] [%]	fold change (FC) [6]	Activity [7]	Activity [8]	fold change (FC) [9]	Activity [10]	Activity [11]	Activity [12]
COC(CC(OC)OC)Cn1nnnc1C(Nc1ccc([Se][Se]c2ccc(NC(c3nnnn3CC(CC(OC)OC)OC)C(C)C)cc2)cc1)C(C)C (stereo unspecified)	≥ 100	47	≥ 100	> 2	26.3	0.3	94	Active				
COc1ccc(-n2nnnc2C(Nc2ccc([Se][Se]c3ccc(NC(c4nnnn4-c4ccc(OC)cc4)C(C)C)cc3)cc2)C(C)C)cc1 (stereo unspecified)	≥ 100	≥ 100	≥ 100		30.5	0.3	77					
COc1ccc(Cn2nnnc2C(Nc2ccc([Se][Se]c3ccc(NC(c4nnnn4Cc4ccc(OC)cc4OC)C(C)C)cc3)cc2)C(C)C)c(OC)c1 (stereo unspecified)	70	2	64	32	31.8	0.3	81	Active	< 5			
CC1=C([Se]c2ccc(NCc3nnnn3C(C)(C)C)cc2)C(=O)c2ccccc2C1=O	42	33	48	1.5	69	0.8	103					
CC(C)(C)n1nnnc1C(Nc1ccc([Se][Se]c2ccc(NC(c3ccco3)c3nnnn3C(C)(C)C)cc2)cc1)c1ccco1 (stereo unspecified)	14	51	11		24	0.3	108	Active	< 5			
Cc1ccc(C(Nc2ccc([Se][Se]c3ccc(NC(c4ccc(C)cc4)c4nnnn4C(C)(C)C)cc3)cc2)c2nnnn2C(C)(C)C)cc1 (stereo unspecified)	62	46	41		30.4	0.3	98					
O=c1[nH]cc(F)c(=O)[nH]1 [FLUOROURACIL]	3	8	4	0.5								
CC(C)(C)n1nnnc1CNc1ccc([Se][Se]c2ccc(NCc3nnnn3C(C)(C)C)cc2)cc1	28	44	21		44.3	0.5	93	Active				
CC1=C([Se]c2ccc(NC(c3ccco3)c3nnnn3C(C)(C)C)cc2)C(=O)c2ccccc2C1=O (stereo unspecified)	≥ 100	9	5	0.6	95.3	1	138			Active	Active	Active
CC(C)C(Nc1ccc([Se][Se]c2ccc(NC(c3nnnn3Cc3ccccc3)C(C)C)cc2)cc1)c1nnnn1Cc1ccccc1 (stereo unspecified)	≥ 100	10	≥ 100	> 10	20.5	0.2	92			Active	Active	Active
CC(C)C(Nc1ccc([Se][Se]c2ccc(NC(c3nnnn3C(C)(C)C)C(C)C)cc2)cc1)c1nnnn1C(C)(C)C (stereo unspecified)	≥ 100	37	≥ 100	> 3	38.6	0.4	67					
CC(=O)N(c1ccc([Se]C2=CC(=O)c3ccccc3C2=O)cc1)C(C(=O)NC(C)(C)C)c1ccc(C)cc1 (stereo unspecified)	34	53	29	> 0.5						Active	Active	Active
Cc1ccc(C(Nc2ccc([Se][Se]c3ccc(NC(c4ccc(C)cc4)c4nnnn4C4CCCCC4)cc3)cc2)c2nnnn2C2CCCCC2)cc1 (stereo unspecified)	78	≥ 100	56		22.9	0.3	79					
COc1ccc(Cn2nnnc2C(Nc2ccc([Se][Se]c3ccc(NC(c4ccco4)c4nnnn4Cc4ccc(OC)cc4OC)cc3)cc2)c2ccco2)c(OC)c1 (stereo unspecified)	≥ 100	≥ 100	88		18.8	0.2	81	Active				
CC(C)C(Nc1ccc([Se][Se]c2ccc(NC(c3nnnn3C3CCCCC3)C(C)C)cc2)cc1)c1nnnn1C1CCCCC1 (stereo unspecified)	52	≥ 100	43		22.9	0.2	99					
O=C1O[C@H]([C@@H](O)CO)C(O)=C1O [ASCORBIC ACID]					96.5		310					
c1cc([Se][Se]c2ccc(NCc3nnnn3C3CCCCC3)cc2)ccc1NCc1nnnn1C1CCCCC1	≥ 100	≥ 100	68		19.4	0.2	96	Active				
c1coc(C(Nc2ccc([Se][Se]c3ccc(NC(c4ccco4)c4nnnn4C4CCCCC4)cc3)cc2)c2nnnn2C2CCCCC2)c1 (stereo unspecified)	≥ 100	36	83	2	49.5	0.5	222	Active	< 5			
CC1=C([Se]c2ccc(NC(c3ccc(C)cc3)c3nnnn3C(C)(C)C)cc2)C(=O)c2ccccc2C1=O (stereo unspecified)	≥ 100	47	36	0.8	93	1	90	Active	< 5	Active	Active	Active
COc1ccc(Cn2nnnc2C(Nc2ccc([Se][Se]c3ccc(NC(c4ccc(C)cc4)c4nnnn4Cc4ccc(OC)cc4OC)cc3)cc2)c2ccc(C)cc2)c(OC)c1 (stereo unspecified)	≥ 100	≥ 100	≥ 100		22.1	0.2	130	Active	< 5			
